Diaphorase inh: counter-screen for diaphorase-based assays: diaphorase inhibitors and chemical oxidizers. 190,000 compounds, 0.69% hits. AID 1217. inhibition, % at 20 µM. diaphorase resazurin-to-resorufin fluorescence, NADH, 16 min; bacterial (C. kluyveri) enzyme, not human;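 active means primary screen inhibition at 20 µM above a set limit, cut at about 50% in these data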
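Test system: bacterial diaphorase enzyme (C. kluyveri); Quantity: 0.14 U/mL diaphorase, enzyme working solution; Times: reaction incubation of 16 min at room temperature; Measured by: fluorescence of resorufin formed from resazurin, Ex 544/Em 590 nm; Benchmarks: positive control minus NADH, DMSO neutral control.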
PMI act satM6P: increases human PMI activity with near-saturating mannose 6-phosphate; P34949; coupled PMI enzyme assay, resazurin fluorescence, 20 min; stronger effect = higher value; 1 = untreated enzyme, 0 = substrate-free blank; activation factor at 20 µM; 190,000 compounds, 0.34% hits; AID 1216;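 active means activation factor of 2 or more at 20 µM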
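Test system: Human PMI in coupled enzyme assay | Input: 15 ng/mL PMI | Medium: HEPES-buffered pH 7.4 with magnesium and detergent | Compound: One concentration, 20 µM, in 1% DMSO | Incubation: Enzyme reaction with compound 20 min at room temperature | Detection: Diaphorase-driven resazurin-to-resorufin fluorescence, excitation 544, emission 590 nm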
Diaphorase act: diaphorase activation or chemical reduction counter-screen; AID 1229; activation factor at 20 µM; 190,000 compounds, 0.005% hits; Diaphorase/resazurin coupled assay, resorufin fluorescence, 16 min; stronger effect = higher value; 1 = vehicle wells, 0 = NADH-free wells;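 active means diaphorase activity raised at least twofold by the compound at 20 µM; inactive means activation factor below 2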
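test system = bacterial diaphorase enzyme (C. kluyveri) | quantity = enzyme 0.07 U/mL final | reagent = NADH substrate 0.114 mM plus resazurin dye 0.1 mM, final | incubation = 16 min enzyme reaction, ambient temperature | buffer or medium = HEPES pH 7.4 buffer with MgCl2 and Tween 20 | signal = fluorescence of resorufin, 544 nm excitation, 590 nm emission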
FLuc inh counter: inhibits firefly luciferase, flagging false hits in luciferase inhibition screens. P08659. ATPLite firefly luciferase biochemical luminescence, 10 min. inhibition, % at 10 µM. 200,000 compounds, 1.5% hits;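 active means inhibition above about 50% when tested at 10 µM, limit read from the data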
Target sequence (P08659 whole entry, looked up): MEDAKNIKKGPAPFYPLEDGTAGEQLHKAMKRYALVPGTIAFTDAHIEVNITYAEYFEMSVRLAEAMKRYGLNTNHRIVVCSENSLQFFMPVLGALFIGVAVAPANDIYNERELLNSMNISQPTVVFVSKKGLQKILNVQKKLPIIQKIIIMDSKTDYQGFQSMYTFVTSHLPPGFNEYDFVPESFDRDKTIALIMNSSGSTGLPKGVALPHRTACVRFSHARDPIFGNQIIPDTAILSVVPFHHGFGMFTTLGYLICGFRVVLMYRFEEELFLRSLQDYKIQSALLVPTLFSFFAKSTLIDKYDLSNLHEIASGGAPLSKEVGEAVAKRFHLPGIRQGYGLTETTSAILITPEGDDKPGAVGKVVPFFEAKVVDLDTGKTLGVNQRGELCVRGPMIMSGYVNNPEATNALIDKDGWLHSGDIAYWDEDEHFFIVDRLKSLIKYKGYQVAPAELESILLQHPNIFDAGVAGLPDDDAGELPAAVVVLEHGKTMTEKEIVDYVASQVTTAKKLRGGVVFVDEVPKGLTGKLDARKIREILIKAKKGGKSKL
FLuc stim CS: firefly luciferase counter-screen for stimulation assays; 200,000 tested, under 10 active; P08659; activation factor at 10 µM; ATPlite luciferase biochemical, luminescence, 10 min; 0 = ATP-free wells, 1 = DMSO control;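 active means luciferase activation factor, scaled between plate controls, of at least 2 with compound at 10 µM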
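System: luciferase plus luciferin reagent, cell-free; medium: PBS as buffer for the ATP substrate; dosing: test compounds dosed from 2 mM stocks in 100% DMSO; timing: 10 min post-reagent at room temperature; measured by: luminescence measurement of luciferase light output; evaluation: luciferase activation, seen as luminescence increase over controls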
PMI act: activators of human phosphomannose isomerase | P34949 | purified human PMI, coupled resazurin fluorescence, 20 min; stronger effect = higher value; 1 = vehicle control, 0 substrate-free wells | activation factor at 20 µM | 190,000 compounds, 0.005% hits;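 active means activation factor of 2 or more at 20 µM, relative to plate controls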
Hits are given with their value; 0 = inactive; - = no result shown. Sampled rows, rich in hits. Any-hit rate of the full collection: about 2.5%.

SMILES	Diaphorase inh	PMI act satM6P	Diaphorase act	FLuc inh counter	FLuc stim CS	PMI act
N#Cc1c(NC(=O)c2cccnc2)sc2c1CCC2	0	0	0	54	0	0
CCOc1ccc(/C=C/C(=O)c2cc(Br)ccc(=O)c2O)cc1	0	2	0	0	0	0
COc1ccc(N/N=C(/C)c2cnnc(-c3ccccc3)n2)cc1	0	2.4	0	0	0	0
C=CCn1c(O)c(N=Nc2ccccc2C)c2ccccc21	0	2.2	0	0	0	0
COCCN=c1scc(-c2ccccc2)n1/N=C/c1c[nH]c2ccccc12	0	0	0	0	0	0
C[C@]12CC[C@@H]3c4cc(O)c(O)cc4CC[C@H]3[C@@H]1CC[C@@H]2O	66.0	0	0	0	0	0
CCN/N=C(\Cc1nc2ccccc2[nH]1)c1ccccc1	0	0	0	0	0	0
COc1ccc(/C=N/NC2=NCCCCC2)c(OC)c1	0	0	0	0	0	0
CC/C(=C/c1sc2ccccc2[n+]1CC)SC	0	2	0	0	0	0
Clc1ccccc1N/N=C/c1ccc2c(c1)OCO2	0	0	0	0	0	0
CC(=O)c1ccc(NC(=O)c2ccc3nc(-c4ccco4)c(-c4ccco4)nc3c2)cc1	55	0	0	0	0	0
CCOC(=O)c1cnc(-n2nc(C)cc2C)nc1N(C)C	0	0	0	79.5	0	0
O=C(COC(=O)c1cccs1)c1ccccc1	0	0	0	66	0	0
Cc1ccc2nc(C)cc(N3CCOCC3)c2c1	0	0	0	0	0	0
Cc1c(Cc2ccccc2)sc(NC(=O)/C=C/c2cccc3ccccc23)c1C(N)=O	0	0	0	0	0	0
COc1cc(OC)c(C(=O)OCC(=O)c2cc(C)n(CC3CCCO3)c2C)cc1OC (configuration not stated)	0	0	0	0	0	0
CSc1nnc(C2CCCN2)n1C (configuration not stated)	0	0	0	0	0	0
COC(=O)[C@@]1(Cc2ccc(F)cc2)[C@H]2c3cc(C(=O)N4CCCC4)n(CCO)c3C[C@H]2CN1C(=O)c1ccccc1	0	0	0	0	0	0
CCN(CC)c1ccc(C(=O)O)cc1	0	0	0	0	0	0
COc1ccc(-n2c3c(cc(C(=O)NCc4ccco4)c2=O)C(=O)CC(C)(C)C3)cc1	0	0	0	0	0	0
Clc1ccccc1CSc1nc2ccncc2[nH]1	0	0	0	90	0	0
COCc1c(CCl)cnc(C)c1O	-	-	-	0	0	-
O=C(O)c1cn[nH]c1-c1cccc([N+](=O)[O-])c1	0	0	0	0	0	0
Cc1c(NC(=O)Nc2ccccc2Cl)c(=O)n(-c2ccccc2)n1C	0	0	0	0	0	0
N/C(=N\OC(=O)Cc1ccccc1)c1ccccn1	0	0	0	0	0	0
SMILES	Diaphorase inh	PMI act satM6P	Diaphorase act	FLuc inh counter	FLuc stim CS	PMI act
CNC(=O)COC(=O)c1ccc(-c2nc3ccccc3s2)s1	0	0	0	81	0	0
Cc1cccc(N/N=C/c2ccccc2O)c1	0	2.8	0	0	0	0
O=C(COC(=O)c1cccc(NC(=O)c2ccco2)c1)c1ccc(Br)cc1	0	0	0	60	0	0
COc1ccc(C(=O)c2c(C(F)(F)F)oc3c2C(=O)c2ccccc2C3=O)cc1	0	2	0	0	0	0
Cc1nn(-c2ccccc2)c(N)c1N=Nc1cccnc1	0	0	0	0	0	0
O=C(Nc1ccc(N2CCOCC2)cc1N1CCOCC1)c1cccs1	0	0	0	0	0	0
O=C(Nc1cc(C(=O)N2CCOCC2)ccc1N1CCCC1)c1cccs1	0	2.1	0	0	0	0
O=C(c1ccccc1)c1c[nH]c(C(=O)NCc2cccnc2)c1	0	0	0	0	0	0
CCOc1cc(CNC(C)C)c(Cl)cc1OCC(=O)NCCc1ccccc1	0	0	0	0	0	0
Cc1nc(-c2ccc(NC(=O)c3ccccc3C)cc2)cs1	0	0	0	62	0	0
COc1ccc2cc(C(=O)N/N=C/c3sc4ccccc4c3O)ccc2c1	0	0	0	72	0	0
CCCC(=O)Nc1ccc(C(=O)n2nnc3ccccc32)cc1	0	0	0	0	0	0
Cc1cccc(-c2cc3c(N=O)c4ccccc4c-3n[nH]2)c1	0	0	0	63.0	0	0
Cc1cc(C)n(CCO)c(=O)n1	0	0	0	0	0	0
C[C@@H]1C=C(C(=O)N2CCN(C)CC2)O[C@H](OCc2ccc(CO)cc2)C1	68	0	0	0	0	0
Cc1ccc(C(=O)Nc2nc3ccc(S(C)(=O)=O)cc3s2)o1	0	0	0	74	0	0
O=C(NCC(=O)N(c1cccnc1)C(C(=O)NC1CCCC1)c1ccc(F)cc1)c1ccco1 (configuration not stated)	0	0	0	0	0	0
COC(=O)/C=C1\SC(N2CCOCC2)=C(c2ccc(OC)cc2)C1=O	0	0	0	0	0	0
COc1ccc2c(c1)-c1nc(/N=C/c3ccccc3O)sc1CC2	54	0	0	0	0	0
CSc1cccc(NC(=O)/C=C/c2ccccc2)c1	0	0	0	0	0	0
COc1ccc(C2=C(SC)CC2=NC(C)(C)C)cc1	0	0	0	0	0	0
O=C(Nc1ccc2c(c1)OCCO2)c1cncc(Br)c1	0	0	0	65	0	0
Cc1ccc(NC(=O)c2ccccc2O)cc1	0	0	0	78	0	0
CCOC(=O)CSc1nnc(-c2nnc(SCC(=O)OCC)n2CC)n1CC	0	0	0	0	0	0
COc1ccc(C(=O)Nc2cccc(-c3cc4ccccc4oc3=O)c2)cc1[N+](=O)[O-]	0	0	0	0	0	0
CC/C(=N/Nc1ccccc1Cl)c1cnnc(-c2ccccc2)n1	0	2.1	0	0	0	0
COc1ccc(C(=O)C(Cc2cc(C(C)=O)ccc2OC)N2CCCC2)cc1 (configuration not stated)	0	0	0	0	0	0
C=CCn1c(/N=C/c2ccc3c(c2)OCO3)nc2ccccc21	0	0	0	72	0	0
Cn1c(N)c(S(=O)(=O)N2CCN(c3ccccc3)CC2)c(=O)n(C)c1=O	0	0	0	0	0	0
CC(=O)OCC1CCCC2=C(C)C(=O)CCC21COC(C)=O (configuration not stated)	0	0	0	0	0	0

High-throughput results deposited in PubChem by Sanford-Burnham Center for Chemical Genomics.
